Entries after “also recorded” stand apart in the source; their conditions may differ.
Legend:
p38γ = target: T1, p38γ (Homo sapiens, UniProt P53778); experiment: ADP-Glo in vitro kinase assay; assay type: biochemical; settings: for inhibition of p38γ kinase activity (in words): cell-free ADP-Glo, 1 μmol/L and 10 μmol/L, Figure 5c
T1 sequence (P53778 1-367): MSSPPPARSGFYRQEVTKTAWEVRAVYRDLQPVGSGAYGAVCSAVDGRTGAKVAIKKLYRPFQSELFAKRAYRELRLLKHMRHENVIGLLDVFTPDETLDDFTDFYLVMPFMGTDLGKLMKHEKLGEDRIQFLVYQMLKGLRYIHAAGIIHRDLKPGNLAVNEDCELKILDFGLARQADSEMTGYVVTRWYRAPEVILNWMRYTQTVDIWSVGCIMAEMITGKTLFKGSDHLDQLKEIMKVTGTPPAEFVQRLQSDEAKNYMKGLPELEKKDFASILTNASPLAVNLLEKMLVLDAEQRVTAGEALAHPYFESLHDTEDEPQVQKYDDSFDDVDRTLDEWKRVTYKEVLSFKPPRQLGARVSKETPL

Hut78 cells = assay type: cell-based, human; settings: for reduction of Hut78 cell viability (in words): Figure 5a
CTCL cells = experiment: Cell killing of CTCL cells; assay type: cell-based; settings: Homo sapiens, read-out: IC50 for cell killing on the CTCL cells
Summary of the method: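 Hut78, HH and H9 CTCL cell lines were exposed to varying concentrations of test compound for 72 hours. Viability was read by CellTiterGlo and normalized to DMSO control. IC50 was derived from dose-response data. There were three independent experiments, each averaged from triplicates.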

| Compound | inhibition of p38γ kinase activity (in words) (p38γ) | influence on viability of Hut78 cells (in words) (Hut78 cells; up to approximately 10 μmol/L, 72 hours) | IC50 (p38γ) [µM] | IC50 (CTCL cells) [µM] | reduction of Hut78 cell viability (in words) (Hut78 cells) |
| --- | --- | --- | --- | --- | --- |
| Cc1nc(NC(=O)N2CCC[C@H]2C(N)=O)sc1-c1csc(C(C)(C)C)n1 [A66] | no inhibitory kinase activities against p38γ; also recorded: does not inhibit in vitro activity of p38γ | no influence on the viability of Hut78 cells; also recorded: does not affect cell viability | – | – | – |
| Cc1ccc(=O)n(-c2ccccc2)c1 [pirfenidone] | – | – | > 125 | > 125 | – |
| Cn1c(=O)n(-c2ccc(C(C)(C)C#N)cc2)c2c3cc(-c4cnc5ccccc5c4)ccc3ncc21 [BEZ235] | no inhibitory kinase activities against p38γ | – | – | – | only modest reduction of cell viability |
| CS(=O)(=O)N1CCN(Cc2cc3nc(-c4cccc5[nH]ncc45)nc(N4CCOCC4)c3s2)CC1 [GDC0941] | no inhibitory kinase activities against p38γ | – | – | – | only modest reduction of cell viability |

— publication PMC7269016 (The Journal of investigative dermatology, 2018)
